Laboratory results published in ChEMBL document CHEMBL1671756, “In vitro and in vivo antifungal susceptibilities of the Mucoralean fungus Cunninghamella” (2010).
Values after ≈ are worked out from the molar mass of the structure shown. Active and inactive are the calls of the source. No cut-off for these calls is given here.

How the values were obtained:
[1] = tested on: Cunninghamella bertholletiae; assay: Antifungal activity against Cunninghamella bertholletiae UTHSC 06-1945 infected in neutropenic OF1 mouse assessed as decreased fungal load in kidney at 60 mg/kg, po qd administered 1 day post infection measured after 4 to 5 days relative to untreated control; assay type: functional, organism-based; set-up: dose 60 mg/kg
Outline: (§1)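 Neutropenic male OF1 mice (cyclophosphamide 200 mg/kg i.p. plus 5-fluorouracil 150 mg/kg i.v., day −1) were given 1 × 10⁴ CFU sporangiospores i.v. in 0.2 ml saline. Treatment from 24 h: 0.8 mg/kg i.v. or oral doses once daily; 10 mice per group. Killed at day 5 (day 4 if moribund). About half of brain, lungs and kidneys homogenized in saline; 10-fold dilutions plated on PDA for 24 h at 35°C; log₁₀ CFU/g tissue.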

[2] = tested on: Cunninghamella bertholletiae; assay: Antifungal activity against Cunninghamella bertholletiae UTHSC 06-1945 infected in neutropenic OF1 mouse assessed as decreased fungal load in lung at 60 mg/kg, po qd administered 1 day post infection measured after 4 to 5 days relative to untreated control; assay type: functional, organism-based; set-up: dose 60 mg/kg; outline: as §1
[3] = Antifungal activity against Cunninghamella echinulata UTHSC 01-2298 after 24 hrs by broth microdilution method; assay type: functional
Outline: (§2)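 CLSI broth microdilution for filamentous fungi. Isolates were stored at −80°C and subcultured on potato dextrose agar at 35°C. MICs were read after 24 h. […] The QC strain was Paecilomyces variotii ATCC 36257.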

[4] = tested on: Cunninghamella bertholletiae; assay: Antifungal activity against Cunninghamella bertholletiae UTHSC 04-2581 after 24 hrs by broth microdilution method; assay type: functional; conditions: UTHSC 04-2581, 24 h; outline: as §2
[5] = tested on: Cunninghamella bertholletiae; assay: Antifungal activity against Cunninghamella bertholletiae FMR-9598 infected in neutropenic OF1 mouse assessed as decreased fungal load in kidney at 60 mg/kg, po qd administered 1 day post infection measured after 4 to 5 days relative to untreated control; assay type: functional, organism-based; set-up: dose 60 mg/kg; outline: as §1
[6] = tested on: Cunninghamella bertholletiae; assay: Antifungal activity against Cunninghamella bertholletiae UTHSC 05-2275 infected in neutropenic OF1 mouse assessed as decreased fungal load in kidney at 60 mg/kg, po qd administered 1 day post infection measured after 4 to 5 days relative to untreated control; assay type: functional, organism-based; set-up: dose 60 mg/kg; outline: as §1
[7] = tested on: Cunninghamella bertholletiae; assay: Antifungal activity against Cunninghamella bertholletiae FMR-9598 infected in neutropenic OF1 mouse assessed as decreased fungal load in kidney at 0.8 mg/kg, iv qd administered 1 day post infection measured after 4 to 5 days relative to untreated control; assay type: functional, organism-based; set-up: dose 0.8 mg/kg; outline: as §1
[8] = tested on: Cunninghamella bertholletiae; assay: Antifungal activity against Cunninghamella bertholletiae UTHSC 03-2241 infected in neutropenic OF1 mouse assessed as decreased fungal load in kidney at 60 mg/kg, po qd administered 1 day post infection measured after 4 to 5 days relative to untreated control; assay type: functional, organism-based; set-up: dose 60 mg/kg; outline: as §1
[9] = tested on: Cunninghamella bertholletiae; assay: Antifungal activity against Cunninghamella bertholletiae UTHSC 03-2241 infected in neutropenic OF1 mouse assessed as decreased fungal load in lung at 60 mg/kg, po qd administered 1 day post infection measured after 4 to 5 days relative to untreated control; assay type: functional, organism-based; set-up: dose 60 mg/kg; outline: as §1
[10] = tested on: Cunninghamella bertholletiae; assay: Antifungal activity against Cunninghamella bertholletiae UTHSC 06-1945 after 24 hrs by broth microdilution method; assay type: functional; conditions: UTHSC 06-1945, 24 h; outline: as §2
[11] = Antifungal activity against Cunninghamella echinulata FMR 10973 after 24 hrs by broth microdilution method; assay type: functional; outline: as §2
[12] = tested on: Cunninghamella bertholletiae; assay: Antifungal activity against Cunninghamella bertholletiae UTHSC 05-2275 after 24 hrs by broth microdilution method; assay type: functional; conditions: UTHSC 05-2275, 24 h; outline: as §2
[13] = tested on: Cunninghamella bertholletiae; assay: Antifungal activity against Cunninghamella bertholletiae FMR-9598 infected in neutropenic OF1 mouse assessed as decreased fungal load in lung at 60 mg/kg, po qd administered 1 day post infection measured after 4 to 5 days relative to untreated control; assay type: functional, organism-based; set-up: dose 60 mg/kg; outline: as §1
[14] = tested on: Cunninghamella bertholletiae; assay: Antifungal activity against Cunninghamella bertholletiae UTHSC 05-2275 infected in neutropenic OF1 mouse assessed as decreased fungal load in lung at 60 mg/kg, po qd administered 1 day post infection measured after 4 to 5 days relative to untreated control; assay type: functional, organism-based; set-up: dose 60 mg/kg; outline: as §1
[15] = tested on: Cunninghamella bertholletiae; assay: Antifungal activity against Cunninghamella bertholletiae FMR-9598 after 24 hrs by broth microdilution method; assay type: functional; conditions: FMR-9598, 24 h; outline: as §2
[16] = tested on: Cunninghamella bertholletiae; assay: Antifungal activity against Cunninghamella bertholletiae UTHSC 03-2241 infected in neutropenic OF1 mouse assessed as decreased fungal load in lung at 0.8 mg/kg, iv qd administered 1 day post infection measured after 4 to 5 days relative to untreated control; assay type: functional, organism-based; set-up: dose 0.8 mg/kg; outline: as §1
[17] = tested on: Cunninghamella bertholletiae; assay: Antifungal activity against Cunninghamella bertholletiae UTHSC 05-2275 infected in neutropenic OF1 mouse assessed as increase in mouse survival rate at 80 mg/kg, po qd administered 1 day after infection for 7 days relative to untreated control; assay type: functional, organism-based; set-up: dose 80 mg/kg
Outline: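 Male OF1 mice, about 30 g, made neutropenic with cyclophosphamide 200 mg/kg i.p. plus 5-fluorouracil 150 mg/kg i.v. 1 day before challenge. Infected i.v. via the lateral tail vein with 1 × 10⁴ CFU of hemacytometer-counted sporangiospores in 0.2 ml saline. Ceftazidime 5 mg/day s.c. on days 1–7. Oral treatment started 24 h after challenge; 10 mice per group; checked daily for 20 days; Kaplan-Meier mean survival time, log-rank test.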

[18] = tested on: Cunninghamella bertholletiae; assay: Antifungal activity against Cunninghamella bertholletiae FMR 9598 infected in neutropenic OF1 mouse assessed as increase in mouse survival rate at 0.8 mg/kg, iv qd administered 1 day after infection for 7 days relative to untreated control; assay type: functional, organism-based; set-up: dose 0.8 mg/kg
Outline: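 Male OF1 mice (~30 g) were made neutropenic with cyclophosphamide 200 mg/kg i.p. plus 5-fluorouracil 150 mg/kg i.v. 1 day before challenge. Challenge was 1 × 10⁴ CFU sporangiospores in 0.2 ml saline via the lateral tail vein. Mice got ceftazidime 5 mg/day s.c. on days 1–7. Dosing started 24 h post-challenge for 7 days. There were 10 mice/group, observed daily for 20 days. Kaplan-Meier analysis with log-rank test.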

[19] = tested on: Cunninghamella bertholletiae; assay: Antifungal activity against Cunninghamella bertholletiae UTHSC 04-2581 infected in neutropenic OF1 mouse assessed as decreased fungal load in lung at 60 mg/kg, po qd administered 1 day post infection measured after 4 to 5 days relative to untreated control; assay type: functional, organism-based; set-up: dose 60 mg/kg; outline: as §1
[20] = Antifungal activity against Cunninghamella echinulata FMR 10974 after 24 hrs by broth microdilution method; assay type: functional; outline: as §2
[21] = tested on: Cunninghamella bertholletiae; assay: Antifungal activity against Cunninghamella bertholletiae UTHSC 05-2275 infected in neutropenic OF1 mouse assessed as decreased fungal load in kidney at 80 mg/kg, po qd administered 1 day post infection measured after 4 to 5 days relative to untreated control; assay type: functional, organism-based; set-up: dose 80 mg/kg; outline: as §1
[22] = tested on: Cunninghamella bertholletiae; assay: Antifungal activity against Cunninghamella bertholletiae UTHSC 05-2275 infected in neutropenic OF1 mouse assessed as decreased fungal load in lung at 80 mg/kg, po qd administered 1 day post infection measured after 4 to 5 days relative to untreated control; assay type: functional, organism-based; set-up: dose 80 mg/kg; outline: as §1
[23] = tested on: Cunninghamella bertholletiae; assay: Antifungal activity against Cunninghamella bertholletiae UTHSC 04-2581 infected in neutropenic OF1 mouse assessed as decreased fungal load in kidney at 60 mg/kg, po qd administered 1 day post infection measured after 4 to 5 days relative to untreated control; assay type: functional, organism-based; set-up: dose 60 mg/kg; outline: as §1
[24] = Antifungal activity against Cunninghamella echinulata UTHSC 03-3725 after 24 hrs by broth microdilution method; assay type: functional; outline: as §2
[25] = tested on: Cunninghamella bertholletiae; assay: Antifungal activity against Cunninghamella bertholletiae UTHSC 03-2241 after 24 hrs by broth microdilution method; assay type: functional; conditions: UTHSC 03-2241, 24 h; outline: as §2

C[C@@H]1[C@H](O)[C@@H](C)/C=C/C=C/C=C/C=C/C=C/C=C/C=C/[C@H](O[C@@H]2O[C@H](C)[C@@H](O)[C@H](N)[C@@H]2O)C[C@@H]2O[C@](O)(C[C@@H](O)C[C@@H](O)[C@H](O)CC[C@@H](O)C[C@@H](O)CC(=O)O[C@H]1C)C[C@H](O)[C@H]2C(=O)O [AMPHOTERICIN B]
Activity [1]: Active | Activity [2]: Active | MIC [3]: 16 µg/mL (≈ 17.3 µM) | MIC [4]: 4 µg/mL (≈ 4.33 µM) | Activity [5]: Active | Activity [6]: Active | Activity [7]: Active | Activity [8]: Active | Activity [9]: Active | MIC [10]: 4 µg/mL (≈ 4.33 µM) | MIC [11]: 4 µg/mL (≈ 4.33 µM) | MIC [12]: 2 µg/mL (≈ 2.16 µM) | Activity [13]: Active | Activity [14]: Active | MIC [15]: 2 µg/mL (≈ 2.16 µM) | Activity [16]: Active | Activity [17]: Active | Activity [18]: inactive | Activity [19]: Active | MIC [20]: 8 µg/mL (≈ 8.66 µM) | Activity [21]: Active | Activity [22]: Active | Activity [23]: Active | MIC [24]: 8 µg/mL (≈ 8.66 µM) | MIC [25]: 4 µg/mL (≈ 4.33 µM)

CC[C@@H]([C@H](C)O)n1ncn(-c2ccc(N3CCN(c4ccc(OC[C@@H]5CO[C@@](Cn6cncn6)(c6ccc(F)cc6F)C5)cc4)CC3)cc2)c1=O [POSACONAZOLE]
Activity [1]: Active | Activity [2]: Active | MIC [3]: 16 µg/mL (≈ 22.8 µM) | MIC [4]: 0.5 µg/mL (≈ 0.713 µM) | Activity [5]: Active | Activity [6]: Active | Activity [7]: Active | Activity [8]: Active | Activity [9]: Active | MIC [10]: 0.5 µg/mL (≈ 0.713 µM) | MIC [11]: > 16 µg/mL | MIC [12]: 0.5 µg/mL (≈ 0.713 µM) | Activity [13]: Active | Activity [14]: Active | MIC [15]: 0.5 µg/mL (≈ 0.713 µM) | Activity [16]: Active | Activity [17]: Active | Activity [19]: Active | MIC [20]: > 16 µg/mL | Activity [21]: Active | Activity [22]: Active | Activity [23]: Active | MIC [24]: 1 µg/mL (≈ 1.43 µM) | MIC [25]: 0.5 µg/mL (≈ 0.713 µM)
